According to publication PMC5663466 (Journal of proteome research, 2017):

Assays:
[1] = system: tyrosine and serine/threonine kinases; details: cited from earlier work
[2] = system: protein and lipid kinases in HeLa cell lysate; assay: Affinity pulldown-soluble competition in duplex SILAC-labeled HeLa cell lysate; format: binding, human; details: 50 μM soluble competitor against affinity matrix 7
Outline: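 HeLa cells SILAC-labelled for ≥5 doublings in Lys/Arg-free DMEM with 10% dialysed FBS, 200 μg/ml proline and 0.2 mM light or heavy Lys/Arg, then lysed in modified RIPA buffer. Lysate (300 μg, 2 mg/ml) was pre-incubated 20 min at 4°C with DMSO or test compound (1% DMSO final), then pulled down 3 h at 4°C. SILAC channel beads were combined after washing, digested on-bead with LysC then trypsin, and run as single-shot nanoLC-MS/MS.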

**Q.** With `Cc1nc(Nc2ncc(C(=O)Nc3c(C)cccc3Cl)s2)cc(N2CCN(CCO)CC2)n1` [dasatinib] as the compound, how does the “number of tyrosine and serine/threonine kinases inhibited” value [1] read?
**A.** Its value is “over 30”.

**Q.** With `COc1cc2c(Oc3ccc(NC(=O)C4(C(=O)Nc5ccc(F)cc5)CC4)cc3F)ccnc2cc1OCCCN1CCOCC1` [foretinib] as the compound, how does the “number of protein and lipid kinases with specific interaction” value [2] read?
**A.** Its value is 29.
